# ChEMBL document CHEMBL4004797, “Design and synthesis of formononetin-dithiocarbamate hybrids that inhibit growth and migration of PC-3 cells via MAPK/Wnt signaling pathways” (Eur J Med Chem, 2017)
# The source made the active and inactive calls. The calls are words filed in the database; no cut-off is given here.
# Assays:
# [1] = tested on: ECa-109 cell line; experiment: Cytotoxicity against human EC109 cells assessed as inhibition of cell viability after 48 hrs by MTT assay; assay type: functional, cell-based; conditions: ECa-109, 48 h
# Method in brief: (§1)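 Cells grown in RPMI 1640 with 10% FBS, penicillin and streptomycin at 37 °C under 5% CO2. After 24 h, medium replaced with medium containing various concentrations. Exposure 48 h, then MTT read-out at 570 nm. IC50 is the concentration giving 50% proliferation inhibition, from dose-response curves; mean ± SD of three independent experiments.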
# [2] = tested on: MGC-803; experiment: Cytotoxicity against human MGC803 cells assessed as inhibition of cell viability after 48 hrs by MTT assay; assay type: functional, cell-based; conditions: MGC-803, 48 h; method in brief: as §1
# [3] = tested on: PC-3; experiment: Cytotoxicity against human PC3 cells assessed as inhibition of cell viability after 48 hrs by MTT assay; assay type: functional, cell-based; conditions: for IC50: PC-3, 48 h; method in brief: as §1
# [4] = tested on: PC-3; experiment: Cell cycle arrest in human PC3 cells assessed as accumulation at G1 phase at 0.5 uM after 48 hrs by propidium iodide staining-based flow cytometric method (reference value: 54.65%); assay type: functional
# [5] = tested on: PC-3; experiment: Downregulation of beta-catenin levels in human PC3 cells after 48 hrs by Western blot method; assay type: functional, cell-based
# Method in brief: (§2)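 Wnt pathway proteins probed by Western blot in PC-3 cells after 48 h at 0, 0.1, 0.5 or 2.5 μM. RIPA lysis, SDS-PAGE, nitrocellulose, overnight primary antibody at 4 °C, ECL detection. Expression quantified from three independent experiments.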
# [6] = tested on: PC-3; experiment: Cell cycle arrest in human PC3 cells assessed as accumulation at S phase at 2.5 uM after 48 hrs by propidium iodide staining-based flow cytometric method (reference value: 26.54%); assay type: functional
# [7] = tested on: PC-3; experiment: Cell cycle arrest in human PC3 cells assessed as accumulation at S phase at 0.5 uM after 48 hrs by propidium iodide staining-based flow cytometric method (reference value: 26.54%); assay type: functional
# [8] = tested on: PC-3; experiment: Downregulation of CDK4 levels in human PC3 cells after 48 hrs by Western blot method; assay type: functional, cell-based
# Method in brief: (§3)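 PC-3 cells treated 48 h at 0, 0.1, 0.5 or 2.5 μM, then lysed in RIPA buffer with protease inhibitors. Protein measured by BCA, separated by SDS-PAGE, transferred to nitrocellulose, blocked in 5% milk, probed overnight at 4 °C for cyclin D1, CDK4, cyclin A and cyclin B1, detected by ECL. Bands quantified; three independent experiments.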
# [9] = tested on: PC-3; experiment: Upregulation of Axin levels in human PC3 cells after 48 hrs by Western blot method; assay type: functional, cell-based; method in brief: as §2
# [10] = tested on: PC-3; experiment: Induction of apoptosis in human PC3 cells assessed as late apoptotic cells at 0.1 uM after 48 hrs by annexin V-FITC/propidium iodide staining-based flow cytometric method (reference value: 1.3%); assay type: functional
# [11] = tested on: PC-3; experiment: Cell cycle arrest in human PC3 cells assessed as accumulation at G1 phase at 0.1 uM after 48 hrs by propidium iodide staining-based flow cytometric method (reference value: 54.65%); assay type: functional
# [12] = tested on: PC-3; experiment: Induction of apoptosis in human PC3 cells assessed as early apoptotic cells at 0.5 uM after 48 hrs by annexin V-FITC/propidium iodide staining-based flow cytometric method (reference value: 4.7%); assay type: functional
# [13] = tested on: PC-3; experiment: Induction of apoptosis in human PC3 cells assessed as late apoptotic cells at 2.5 uM after 48 hrs by annexin V-FITC/propidium iodide staining-based flow cytometric method (reference value: 1.3%); assay type: functional
# [14] = tested on: PC-3; experiment: Induction of apoptosis in human PC3 cells assessed as early apoptotic cells at 2.5 uM after 48 hrs by annexin V-FITC/propidium iodide staining-based flow cytometric method (reference value: 4.7%); assay type: functional
# [15] = tested on: PC-3; experiment: Downregulation of p38 levels in human PC3 cells after 48 hrs by Western blot analysis; assay type: functional, cell-based
# Method in brief: (§4)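 PC-3 cells exposed 48 h to 0, 0.1, 0.5 or 2.5 μM. RIPA lysates, BCA protein assay, SDS-PAGE, nitrocellulose transfer, 5% milk block, primary antibodies overnight at 4 °C against p-ERK, p-c-Jun, c-Myc, p38 and p-p38, secondary 1:5000 for 2 h, ECL detection. Levels quantified from three independent experiments.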
# [16] = tested on: PC-3; experiment: Cytotoxicity against human PC3 cells assessed as inhibition of cell growth at 2.5 uM after 6 to 12 hrs by MTT assay; assay type: functional, cell-based
# [17] = species: Homo sapiens; experiment: Inhibition of ERK phosphorylation in human PC3 cells after 48 hrs by Western blot analysis; assay type: cell-based; method in brief: as §4
# [18] = tested on: PC-3; experiment: Cell cycle arrest in human PC3 cells assessed as accumulation at G1 phase at 2.5 uM after 48 hrs by propidium iodide staining-based flow cytometric method (reference value: 54.65%); assay type: functional
# [19] = tested on: PC-3; experiment: Upregulation of Bax levels in human PC3 cells at 0.1 to 2.5 uM after 48 hrs by Western blot method; assay type: functional, cell-based
# Method in brief: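 Bax protein measured by Western blot in PC-3 cells after 48 h at 0, 0.1, 0.5 or 2.5 μM: RIPA lysis, SDS-PAGE, nitrocellulose transfer, overnight primary antibody at 4 °C, ECL detection.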
# [20] = biological target: Myc proto-oncogene protein (Homo sapiens) (UniProt P01106); experiment: Inhibition of c-Myc expression in human PC3 cells after 48 hrs by Western blot analysis
# [21] = biological target: Transcription factor Jun (Homo sapiens) (UniProt P05412); experiment: Inhibition of c-Jun phosphorylation in human PC3 cells after 48 hrs by Western blot analysis; assay type: cell-based; method in brief: as §4
# [22] = tested on: PC-3; experiment: Induction of apoptosis in human PC3 cells assessed as early apoptotic cells at 0.1 uM after 48 hrs by annexin V-FITC/propidium iodide staining-based flow cytometric method (reference value: 4.7%); assay type: functional
# [23] = tested on: PC-3; experiment: Induction of apoptosis in human PC3 cells assessed as late apoptotic cells at 0.5 uM after 48 hrs by annexin V-FITC/propidium iodide staining-based flow cytometric method (reference value: 1.3%); assay type: functional
# [24] = biological target: MAP kinase p38 (Homo sapiens) (UniProt O15264+Q15759+Q16539+P53778); experiment: Inhibition of p38 phosphorylation in human PC3 cells after 48 hrs by Western blot analysis; assay type: cell-based; method in brief: as §4
# [25] = tested on: PC-3; experiment: Antimigratory activity in human PC3 cells at 0.1 to 2.5 uM after 48 hrs by Hoechst 33258 staining-based transwell assay; assay type: functional, cell-based
# Method in brief: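 Transwell migration: upper chamber holds 10^4 PC-3 cells in medium with 1% FBS plus 0, 0.1, 0.5 or 2.5 μM compound. Lower chamber holds medium with 20% FBS as chemoattractant. After 48 h both chambers washed with PBS, stained with Hoechst 33258, and migrated cells counted by high-content imaging. Three independent experiments.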
# [26] = tested on: PC-3; experiment: Cell cycle arrest in human PC3 cells assessed as accumulation at S phase at 0.1 uM after 48 hrs by propidium iodide staining-based flow cytometric method (reference value: 26.54%); assay type: functional
# [27] = tested on: PC-3; experiment: Cell cycle arrest in human PC3 cells assessed as accumulation at G2 phase at 2.5 uM after 48 hrs by propidium iodide staining-based flow cytometric method (reference value: 18.31%); assay type: functional
# [28] = tested on: PC-3; experiment: Downregulation of cyclin D1 levels in human PC3 cells after 48 hrs by Western blot method; assay type: functional, cell-based; method in brief: as §3
# [29] = tested on: GES1; experiment: Cytotoxicity against human GES-1 cells assessed as inhibition of cell viability after 48 hrs by MTT assay; assay type: cell-based; conditions: GES1, 48 h; method in brief: as §1
# [30] = tested on: PC-3; experiment: Cell cycle arrest in human PC3 cells assessed as accumulation at G2 phase at 0.5 uM after 48 hrs by propidium iodide staining-based flow cytometric method (reference value: 18.31%); assay type: functional
# [31] = tested on: PC-3; experiment: Cell cycle arrest in human PC3 cells assessed as accumulation at G2 phase at 0.1 uM after 48 hrs by propidium iodide staining-based flow cytometric method (reference value: 18.31%); assay type: functional
# [32] = tested on: PC-3; experiment: Anticlonogenic activity against human PC3 cells assessed as colony formation efficiency at 2.5 uM after 1 week by crystal violet staining-based assay relative to control; assay type: functional
# Method in brief: (§5)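 PC-3 cells seeded, grown 24 h, then given fresh medium containing a range of concentrations and treated for one week. Washed with PBS, fixed in 4% paraformaldehyde, stained with 0.1% crystal violet, imaged. Colonies counted and colony formation efficiency calculated relative to control. Three independent experiments.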
# [33] = tested on: PC-3; experiment: Anticlonogenic activity against human PC3 cells at 2.5 uM after 1 week by crystal violet staining-based assay; assay type: functional, cell-based; method in brief: as §5
# [34] = tested on: PC-3; experiment: Downregulation of TCF4 levels in human PC3 cells after 48 hrs by Western blot method; assay type: functional, cell-based; method in brief: as §2
# Chain of Transcription factor Jun (Homo sapiens) (P05412 whole entry): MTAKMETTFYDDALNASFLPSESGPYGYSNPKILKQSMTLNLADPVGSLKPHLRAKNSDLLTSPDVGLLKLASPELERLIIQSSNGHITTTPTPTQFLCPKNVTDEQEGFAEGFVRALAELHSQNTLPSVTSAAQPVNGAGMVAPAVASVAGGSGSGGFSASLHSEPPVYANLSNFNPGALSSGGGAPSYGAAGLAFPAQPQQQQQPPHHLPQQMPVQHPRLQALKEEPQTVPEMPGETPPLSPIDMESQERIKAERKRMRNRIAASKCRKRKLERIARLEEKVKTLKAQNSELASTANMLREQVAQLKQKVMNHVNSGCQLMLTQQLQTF
# Chain of Myc proto-oncogene protein (Homo sapiens) (P01106 whole entry): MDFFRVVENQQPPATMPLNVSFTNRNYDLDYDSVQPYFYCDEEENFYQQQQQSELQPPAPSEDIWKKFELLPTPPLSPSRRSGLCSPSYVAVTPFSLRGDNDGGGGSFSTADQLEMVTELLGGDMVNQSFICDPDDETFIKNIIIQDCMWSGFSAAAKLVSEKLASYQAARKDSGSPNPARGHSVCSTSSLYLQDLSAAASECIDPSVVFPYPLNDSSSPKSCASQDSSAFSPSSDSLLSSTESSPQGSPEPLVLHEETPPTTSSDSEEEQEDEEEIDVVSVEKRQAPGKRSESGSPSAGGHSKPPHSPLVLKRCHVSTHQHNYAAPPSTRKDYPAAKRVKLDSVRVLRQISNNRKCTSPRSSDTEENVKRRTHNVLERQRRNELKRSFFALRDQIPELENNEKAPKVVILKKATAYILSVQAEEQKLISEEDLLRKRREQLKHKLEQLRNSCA
smiles,measurement,setting,value
COc1ccc(-c2coc3cc(OCCCSC(=S)N4CCOCC4)ccc3c2=O)cc1,IC50,[1],34 µM
same,IC50,[2],49.6 µM
same,IC50,[3],27.4 µM
CCN1CCN(C(=S)SCCCOc2ccc3c(=O)c(-c4ccc(OC)cc4)coc3c2)CC1,IC50,[1],36.9 µM
same,IC50,[2],54 µM
same,IC50,[3],7.08 µM
COc1ccc(-c2coc3cc(OCCCSC(=S)N4CCN(C(C)=O)CC4)ccc3c2=O)cc1,IC50,[1],24.7 µM
same,IC50,[2],39.4 µM
same,IC50,[3],4.31 µM
O=c1[nH]cc(F)c(=O)[nH]1 [FLUOROURACIL],IC50,[1],10.3 µM
same,IC50,[2],7.21 µM
same,IC50,[3],29.3 µM
COc1ccc(-c2coc3cc(OCCCSC(=S)N4CCN(c5ccccn5)CC4)ccc3c2=O)cc1,IC50,[1],38.3 µM
same,IC50,[2],42 µM
same,IC50,[3],17.4 µM
COc1ccc(-c2coc3cc(OCCCSC(=S)N4CCCC4)ccc3c2=O)cc1,IC50,[1],30.8 µM
same,IC50,[2],40 µM
same,IC50,[3],19.4 µM
COc1ccc(-c2coc3cc(OCCCBr)ccc3c2=O)cc1,IC50,[1],39.7 µM
same,IC50,[2],64.9 µM
same,IC50,[3],62.6 µM
COc1ccc(-c2coc3cc(OCCCCCBr)ccc3c2=O)cc1,IC50,[1],59.1 µM
same,IC50,[2],> 100 µM
same,IC50,[3],44.8 µM
COc1ccc(-c2coc3cc(OCCCSC(=S)N4CCN(Cc5ccccc5)CC4)ccc3c2=O)cc1,IC50,[1],25.3 µM
same,IC50,[2],43.8 µM
same,IC50,[3],14.9 µM
COc1ccc(-c2coc3cc(OCCCCSC(=S)N4CCN(C(=O)OC(C)(C)C)CC4)ccc3c2=O)cc1,IC50,[1],8.84 µM
same,IC50,[2],31.3 µM
same,IC50,[3],4.61 µM
COc1ccc(-c2coc3cc(O)ccc3c2=O)cc1 [FORMONONETIN],IC50,[1],> 100 µM
same,IC50,[2],> 100 µM
same,IC50,[3],57 µM
COc1ccc(-c2coc3cc(OCCBr)ccc3c2=O)cc1,IC50,[1],55.1 µM
same,IC50,[2],> 100 µM
same,IC50,[3],41.9 µM
COc1ccc(-c2coc3cc(OCCCCBr)ccc3c2=O)cc1,IC50,[1],66.3 µM
same,IC50,[2],52.7 µM
same,IC50,[3],55.6 µM
COc1ccc(-c2coc3cc(OCCSC(=S)N4CCN(C(=O)OC(C)(C)C)CC4)ccc3c2=O)cc1,IC50,[1],4.09 µM
same,IC50,[2],11.6 µM
same,IC50,[3],3.64 µM
COc1ccc(-c2coc3cc(OCCCSC(=S)N4CCN(C)CC4)ccc3c2=O)cc1,IC50,[1],24.2 µM
same,IC50,[2],21.9 µM
same,IC50,[3],2.21 µM
COc1ccc(-c2coc3cc(OCCCSC(=S)N4CCN(C(=O)OC(C)(C)C)CC4)ccc3c2=O)cc1,Activity,[4],61.29%
same,IC50,[1],3.54 µM
same,Activity,[5],Dose-dependent effect
same,Activity,[6],10.33%
same,Activity,[7],29.69%
same,Activity,[8],Dose-dependent effect
same,Activity,[9],Dose-dependent effect
same,Activity,[10],1.1%
same,Activity,[11],55.6%
same,Activity,[12],5.7%
same,Activity,[13],0.9%
same,Activity,[14],5.5%
same,Activity,[15],Dose-dependent effect
same,growth inhibition (GI),[16],Active
same,inhibition,[17],Dose-dependent effect
same,Activity,[18],83.32%
same,IC50,[2],6.07 µM
same,Activity,[19],inactive
same,inhibition,[20],Dose-dependent effect
same,inhibition,[21],Dose-dependent effect
same,Activity,[22],6.2%
same,Activity,[23],1.3%
same,Activity,[3],Dose-dependent effect
same,IC50,[3],1.97 µM
same,inhibition,[24],Dose-dependent effect
same,Activity,[25],Dose-dependent effect
same,Activity,[26],26.75%
same,Activity,[27],3.66%
same,Activity,[28],Dose-dependent effect
same,IC50,[29],> 100 µM
same,Activity,[30],9.1%
same,Activity,[31],17.3%
same,Activity,[32],6%
same,Activity,[33],Dose-dependent effect
same,Activity,[34],Dose-dependent effect
